CHO-K1 Ca PAM: nonselective activator or artifact in parental CHO-K1 calcium assay; ATP EC20, Fluo-8 calcium fluorescence; 0% at ATP EC20, 100% at ATP max; activation, % at 3 µM; 360,000 compounds, 0.02% hits;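 active = activation above the run cutoff, the mean activation of all test compounds plus 3 SD, cut at about 40% in these data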;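 note: peak over basal fluorescence ratio in a 140 s read after ATP addition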
OX1R antag-1: blocks the human orexin 1 receptor; inhibition, % at 6.6 µM; AID 485270; OX1R-expressing cells, FRET antagonist read-out; 330,000 compounds, 1.8% hits; O43613; in the data active = inhibition mostly above about 38%, no sharp cut-off; inactive = mostly below about 40%
Target sequence (O43613 whole entry, looked up): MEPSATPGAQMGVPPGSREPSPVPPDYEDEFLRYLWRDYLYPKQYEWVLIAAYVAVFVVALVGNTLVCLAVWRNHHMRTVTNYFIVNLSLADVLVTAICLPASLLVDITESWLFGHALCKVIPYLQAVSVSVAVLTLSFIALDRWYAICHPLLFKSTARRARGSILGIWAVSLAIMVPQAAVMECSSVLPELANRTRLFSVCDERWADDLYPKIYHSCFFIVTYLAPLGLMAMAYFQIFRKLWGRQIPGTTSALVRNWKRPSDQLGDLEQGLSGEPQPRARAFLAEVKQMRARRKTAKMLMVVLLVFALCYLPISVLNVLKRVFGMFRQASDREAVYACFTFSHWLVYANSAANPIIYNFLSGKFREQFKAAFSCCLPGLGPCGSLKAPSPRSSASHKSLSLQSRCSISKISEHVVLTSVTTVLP
CHO-K1 Ca ag: nonselective activator or artifact in parental CHO-K1 cells. Fluo-8 calcium fluorescence; scaled to maximal ATP response, vehicle zero. AID 602248. activation, % at 3 µM. 360,000 compounds, 0.48% hits; in the data active = activation above about 15%;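 note: untransfected CHO-K1 host cells lacking M1 receptor as counterscreen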
OX1R antag-2: blocks the human orexin 1 receptor | O43613 | CHO/OX1R cells, Fluo-8 calcium fluorescence, orexin A | inhibition, % at 5 µM | 330,000 compounds, 0.43% hits;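 active = inhibition above its plate's threshold, mean inhibition of all tested compounds on the plate plus 3 SD, cut at about 37% in these data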
CHO parental Ca: counter-screen: ATP calcium response change in parental CHO cells; parental CHO-K1, ATP-induced calcium, Fluo-8 fluorescence; inhibition, % at 5.6 µM; 330,000 compounds, 0.63% hits;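 active = inhibition above that plate's mean sample inhibition plus 3 SD, cut at about 26% in these data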
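Assay system: untransfected parental CHO cell line. Also added: ATP agonist challenge. Dosing: one dose, 5.6 µM nominal. Measured by: Fluo-8 fluorescence. Read-out: % inhibition. Benchmarks: ATP wells versus no-ATP DMSO wells. Repeats: no replicates.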
CHO-K1 Ca antag: counter-screen for M1 antagonists: effect in parental CHO-K1 cells. inhibition, % at 3 µM. AID 602250. 360,000 compounds, 0.6% hits. ATP-induced calcium, Fluo-8 fluorescence;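 active = inhibition above a per-plate cutoff, the plate's mean sample inhibition plus 3 SD, cut at about 24% in these data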
A number is an active result; . = inactive; / = no result given. Only some compounds are listed: those with a hit (about 2.9% of all), similar ones and a draw of the others.

SMILES	CHO-K1 Ca PAM	OX1R antag-1	CHO-K1 Ca ag	OX1R antag-2	CHO parental Ca	CHO-K1 Ca antag
O=C(Nc1cccc([N+](=O)[O-])c1)Nc1cccc([N+](=O)[O-])c1	.	.	.	.	34	.
Cc1ccc(S(=O)(=O)N2CCN(C)CC2)c2nsnc12	.	50	.	.	.	.
CCN(CC(=O)Nc1c(F)cccc1F)C(=O)CNC(=O)c1ccco1	.	.	.	.	.	.
Cc1cccn2c(=O)c3cc(C(=O)NCc4cccnc4)c(=N)n(C(C)C)c3nc12	.	41	.	.	.	.
O=C(Nc1ccccc1)c1cccc(C(=O)Nc2ccccc2)n1	.	.	.	.	.	.
C[C@@H]1CN([C@@H](C)CO)C(=O)CCCn2nncc2CO[C@H]1CN(C)S(=O)(=O)c1cn(C)cn1	.	/	.	/	/	.
Cc1n[nH]c(C)c1NC(=O)CN1CCN(S(=O)(=O)c2ccc(C(F)(F)F)cc2)CC1	.	/	.	/	/	.
Cn1c(=O)c2c(nc(NN=C3CCCC3)n2C)n(C)c1=O	.	48	.	.	.	.
COCCCN1C(=O)C(CC(=O)NCCc2ccccn2)CC(C(=O)N2CCOCC2)=C1C (centres undefined)	.	/	.	/	/	.
COc1ccc(-c2cc(C(=O)OC(C)C(=O)Nc3c(C)n(C)n(-c4ccccc4)c3=O)c3ccccc3n2)cc1 (centres undefined)	.	62	.	.	.	.
CC(C)(C)C(=O)NC(=S)NNC(=O)c1ccc(-c2ccccc2)cc1	.	.	107	103	100	95
COc1ccc(OCC(=O)Nc2cccc(NC(=O)COc3ccc(OC)cc3)n2)cc1	.	.	.	.	.	.
Cc1ccccc1CS(=O)(=O)c1nnc([C@H](CC(C)C)NC(=O)OC(C)(C)C)o1	.	.	.	.	43	.
O=C(O)c1ccc2nc(-c3ccccc3)sc2c1	.	.	.	.	.	28.7
CC(C)(C)OC(=O)NCc1ccc(CNC(=O)c2nc[nH]c2C(=O)NCc2ccc(CNC(=O)OC(C)(C)C)cc2)cc1	.	.	.	.	.	29
O=C(c1cccs1)N1CCN(c2ccc([N+](=O)[O-])cc2F)CC1	.	.	.	.	.	.
COc1ccccc1CNC(=O)CSc1ccc(-c2cccs2)nn1	.	59	.	.	.	.
Nc1ccc(-c2nc3nc(N)nc(N)c3nc2-c2ccc(N)cc2)cc1	.	40	.	.	.	.
CCOC(=O)c1cn(CC(=O)Nc2ccc(OC)cc2OC)nn1	.	.	.	.	.	.
CC(=O)Oc1ccc(C)cc1-n1nc2ccccc2n1	.	.	.	.	.	24
Cc1cc(Br)cn2c(Cc3ccsc3)c(C3CCCCC3)nc12	.	/	.	/	/	.
N#CC1=C(N)OC2=C(C(=O)CCC2)C1c1ccc2c(c1)OCO2 (centres undefined)	.	.	.	.	.	.
CS(=O)(=O)c1ccc2nc(NC(=O)CS(=O)(=O)Cc3ccccc3)sc2c1	.	71	.	.	.	.
O=C(O)c1oc2ccccc2c1CSc1ccc(Cl)cc1	.	63	.	.	.	.
CC(C)Oc1ccc(Br)cc1C(=O)N/N=C/c1c[nH]c2ccccc12	.	40	.	.	.	.
SMILES	CHO-K1 Ca PAM	OX1R antag-1	CHO-K1 Ca ag	OX1R antag-2	CHO parental Ca	CHO-K1 Ca antag
CCOC1=C2CN(S(=O)(=O)c3ccc(C)cc3)[C@@H](c3ccccc3)C[C@H]2[C@H]2C(=O)N(c3ccccc3)C(=O)[C@H]2C1	.	/	.	/	/	28.3
CC(=O)N/C(=C\c1ccc(C)o1)C(=O)NCc1ccccc1	.	.	.	.	.	.
Cc1c(Cl)ccc2sc(NC(=O)C3CC3)nc12	.	44	.	.	.	.
CCCOC(=O)c1ccc(NC(=O)c2cc(Cl)ccc2OC)cc1	.	66	.	.	.	.
COc1ccc(NC(=O)CCN2CCN(S(=O)(=O)c3cc(Cl)ccc3Cl)CC2)cc1	58	.	.	.	.	.
c1cc(-c2cc3cc4c(cc3cn2)OCO4)cs1	.	70	.	.	.	.
Cc1ccc2nc(NC(=O)c3ccco3)sc2c1	.	.	.	.	.	.
CC(C)c1ccc(NC(=O)N2CCCC2C(=O)Nc2ccc(-n3cnnn3)cc2)cc1 (centres undefined)	.	.	.	.	.	.
CCc1sc(N2C(=O)C3C4CCC(C4=C(C)C)C3C2=O)nc1-c1ccccc1 (centres undefined)	.	38	.	.	.	.
N#Cc1ccc(C(=O)Nc2nnc(-c3cccs3)o2)cc1	.	.	.	.	.	.
CSc1nc(Oc2cccc(C(F)(F)F)c2)cc(C(F)(F)F)n1	.	.	.	.	.	.
CCOC(=O)c1ccc(NC(=O)c2ccc(CN3CCc4ccccc4C3)cc2)cc1	.	.	.	.	.	.
Oc1ccccc1-c1nc(NCc2ccco2)c2ccccc2n1	.	40	.	.	.	.
CCC1(c2ccccc2)NC(=O)N(CC(=O)Nc2ccccc2C(=O)NC2CC2)C1=O (centres undefined)	.	.	.	.	.	.
Cc1ccccc1-c1nc2ccccc2c(=O)o1	.	/	.	/	/	36.2
O=c1c2ccccc2nc(/C=C/c2cccc([N+](=O)[O-])c2)n1CCCO	.	.	.	.	.	27.6
O=C(OCC#CCSc1nnc(-c2cccc3ccccc23)o1)c1cccs1	.	56	.	.	.	.
N#Cc1cccc(S(=O)(=O)N2CCN(c3ccnc4cc(Cl)ccc34)CC2)c1	.	.	.	.	.	.
COc1ccc(S(=O)(=O)N2CCCCCC2)cc1NC(=O)CN1C(=O)CNC1=O	.	.	.	.	.	.
O=C(CSc1nc2ccc(Cl)cc2[nH]1)c1c[nH]c2ccccc12	.	41.3	.	.	.	.
COc1ccc(CN(C)S(=O)(=O)c2nnc(NC(=O)c3ccccc3OC)s2)cc1OC	.	48.9	.	.	.	.
CCCCCC(=O)NNC(=O)Nc1ccccc1	.	.	.	.	.	.
COc1cc(/C=C(\C#N)C(=O)c2c[nH]c3ccccc23)cc(OC)c1O	.	.	19	.	.	.
Cc1cnc(=O)[nH]c1SCc1cccc(C(F)(F)F)c1	.	.	.	.	.	.
CCN1/C(=C/C=C/c2oc3ccc4ccccc4c3[n+]2CC)Oc2ccc3ccccc3c21	/	.	/	76	64	/
CCCNC(=O)COC(=O)C1CCN(S(=O)(=O)c2ccc3c(c2)OCCO3)CC1	.	.	.	.	.	.
Cc1ccccc1S(=O)(=O)Cc1ccc(C(=O)NCCCN2CCC(C)CC2)o1	.	.	.	.	.	.
CN(Cc1ccccc1)C(=O)CN1C(=O)c2ccc([N+](=O)[O-])cc2C1=O	.	69.7	.	.	.	.
O=C(CCCn1c(SCc2ccccc2F)nc2ccccc2c1=O)NCC1CCCO1 (centres undefined)	.	.	17	.	.	.
